From PubChem BioAssay
rRNA inh HTS = inhibitors of bacterial rRNA selective over humanized ribosomes; actives 1.6% (n = 350,000); E. coli WT GFP vs humanized-ribosome RFP mutants, fluorescence, 24 h; active compounds read low; DMSO median 0, no signal -100; GFP signal change (wild-type ribosome), % (test concentration not listed);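 active = significant combined selectivity score with lowered wild-type GFP, culture density cut under 30%, mutant RFP and density less affected; inactive = any of these conditions unmet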
Cneo AK release = causes C. neoformans cell lysis; adenylate kinase release luminescence, 4 h; normalised: neutral wells 0, clomiphene wells 100; lysis activity, % at 15 µM; actives 0.2% (n = 360,000);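 active = mean lysis activity across replicates of at least 80%, whatever share of replicates individually reach that level; inactive = mean lysis activity below 80%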
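Assay system: C. neoformans cells. Amount: yeast cell density of 5 × 10^6 cells/mL. Technique: AK luminescence. Buffer or medium: YPD. Times: static 4 h at 37 °C with compound, 1 h detection. Dosing: single-point compound dose. Read-out: lysis from increased AK signal.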
Yeast superoxide = lowers age-related superoxide in aged yeast cells; S. cerevisiae aged cells, superoxide DHE fluorescence; active compounds read low; actives 0.18% (n = 330,000); superoxide response (% of plate mean), % at 10 µM;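 active = superoxide response under a set limit, about three screen SD below normal, cut at about 65% in these data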;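 note: yeast aged for seven days with compound at 30 °C before DHE staining; 100% = average MFI of all compound-treated wells on the plate with controls excluded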
PglD inh = PglD (C. jejuni) enzyme inhibition. purified PglD enzyme, DTNB colorimetric CoA detection. inhibition, % at 12.5 µM. actives 0.098% (n = 360,000); in the data active = inhibition above about 16%, passing the limit was not always enough
Mot1-301 SUMO = SUMOylation pathway inhibition by Mot1-301 growth rescue | actives 1% (n = 320,000) | AID 2716 | S. cerevisiae Mot1-301 growth rescue, ATP luminescence, 38.5C; percent above DMSO median, 100 means doubled | growth rescue, % at 18.8 µM;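 active = every valid replicate shows activation above 250% relative to neutral control wells; inactive = the rest, any valid replicate at or below 250%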;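 note: OY570 slx delta 5 strain wells were the positive control but not used for scaling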
Numbers without * were called inactive; . = no result given. A selection: hits, their analogues and other compounds. The true share with any hit is near 2.2%.

SMILES	rRNA inh HTS	Cneo AK release	Yeast superoxide	PglD inh	Mot1-301 SUMO
Cc1cc(NC(=O)C2CC(c3c(F)cccc3Cl)=NO2)n(-c2ccccc2)n1 (stereo not given)	-9	.	100	.	-2
C[C@H](NC(=O)Cc1cccc2ccccc12)C(=O)NCc1ccccc1	-32*	.	109	.	11
CCc1ccc(-c2cc(C(=O)N/N=C/c3ccco3)[nH]n2)cc1	-20*	.	103	.	-4
O=C(COC(=O)c1ccc(O)cc1)Nc1ccc(OC(F)F)cc1	10	2	81	0	9
CCC/C(O)=C1\C(=O)CC(C)(C)CC1=NCc1ccccc1	-22*	.	98	.	26
COc1ccc(CN(C)C[C@H]2OCCCC[C@@H](C)Oc3ccc(NC(=O)c4ccccc4)cc3C(=O)N([C@@H](C)CO)C[C@@H]2C)cc1	-1	-4	.	-1	.
O=C(/C=C/[C@H]1O[C@@H](n2cnc3c(NC(=O)c4ccccc4)ncnc32)[C@H](O)[C@@H]1O)NCc1cccc2ccccc12	-29*	-2	.	4	.
C[C@H]1CN([C@@H](C)CO)C(=O)c2cc(NC(=O)Nc3ccc(F)cc3)ccc2O[C@@H]1CN(C)C(=O)Nc1ccc(F)cc1	7	-2	.	10	.
O=C(CCCNC(=O)c1ccc(Cl)cc1)Nc1ncccc1O	-8	1	103	-3	143
COc1ccc(S(=O)(=O)Nc2cccc3c2O[C@H](CN(C)C(=O)Nc2ccc(C(F)(F)F)cc2)[C@H](C)CN([C@H](C)CO)C3=O)cc1	-6	3	.	4	.
Cc1noc(C)c1NC(=O)Nc1cccc2c1O[C@@H](CN(C)C(=O)Nc1c(C)noc1C)[C@H](C)CN([C@@H](C)CO)C2=O	0	-2	.	0	.
Cc1cc(N(C)C)ccc1N=Nc1ccc(N)cc1	-51*	0	81	-2	17
C[C@@H]1CN([C@@H](C)CO)C(=O)Cc2cc(NC(=O)Nc3ccc4c(c3)OCO4)ccc2O[C@H]1CN(C)CC1CCCCC1	-4	4	.	1	.
O=C1OC(c2ccccc2)Cc2cc(C(=O)N3CCN(c4ccc(F)cc4)CC3)ccc21 (stereo not given)	-29*	4	.	0	.
CCCC#Cc1ccc2c(c1)[C@H]1[C@H](CCN1C(=O)C1CCCCC1)[C@@H](CO)N2	-4	.	.	.	.
COC(=O)c1cc(-c2ccc(Cl)cc2)n[nH]1	-12	.	111	.	-6
Cc1n[nH]c(=O)c2c(NC(=O)COC(=O)Cc3c(F)cccc3Cl)oc(C)c12	8	.	103	.	-5
Fc1ccc(-c2cc(C(F)(F)C(F)F)[nH]n2)cc1	-1	0	84	1	11
C[C@@H]1CCCCO[C@@H](CN(C)Cc2ccc3c(c2)OCO3)[C@H](C)CN([C@@H](C)CO)C(=O)c2cc(NC(=O)Nc3ccc(F)cc3)ccc2O1	13	7	.	56	.
COc1ccc(N(CC(=O)Nc2cc(Cl)ccc2C)S(=O)(=O)c2c(C)noc2C)cc1	-29*	-1	99	4	19
CC(=O)Nc1ccc(C(=O)CSc2nnc(-c3ccccc3F)n2CCc2ccccc2)cc1	-35*	.	.	.	.
S=C(NCCCN1CCOCC1)N1CCN(c2nc(-c3ccccc3)cs2)CC1	-22*	-1	102	0	-4
CSCC[C@H](NC(=O)N1CCn2c1nc1ccccc12)C(=O)N1CCCCC1	-17*	-2	95	0	-3
COc1ccc(NC(=O)N[C@@H]2CC[C@@H](CCNC(=O)CCN3CCCCC3)O[C@H]2CO)cc1	5	-11	.	3	.
Cc1ccc(-c2cc(C(=O)Nc3c(C)n(C)n(-c4ccccc4)c3=O)[nH]n2)c(O)c1C	-20*	.	86	.	-21
SMILES	rRNA inh HTS	Cneo AK release	Yeast superoxide	PglD inh	Mot1-301 SUMO
CC(C)C[C@H](NC(=O)c1[nH]cnc1C(=O)Nc1ccc(CNC(=O)OC(C)(C)C)cc1)C(=O)OC(C)(C)C	18	-2	104	-2	-20
O=C(CS(=O)(=O)c1ccc(F)cc1)N1CCN(c2ccccc2)CC1	-3	1	93	-7	514*
Cc1nn(C)c(C(=O)N/N=C/c2ccc(Br)cc2)c1Cl	12	.	61*	.	-14
COc1cc(NC(=S)Nc2ncccc2C)cc(OC)c1OC	-21*	0	96	5	-10
O=c1[nH]c2cc(Br)cnc2nc1/C=C(\O)c1ccc(F)cc1	9	3	119	-2	338*
O=C(Nc1ccccc1C(F)(F)F)N1CCC(N2CCCCC2)CC1	.	.	98	.	296*
N#C/C(=N\Nc1ccc(F)cc1)C(=N)N1CCCCC1	.	-19	110	-10	59
N#C[C@@H]1[C@@H](c2ccc(C#Cc3cccnc3)cc2)[C@@H](CO)N1C(=O)C1CCCC1	2	.	.	.	.
CN1[C@@H]2Cn3c(ccc(-c4ccncc4)c3=O)[C@H]1[C@@H](C(=O)NC1CCCCC1)[C@@H]2CO	1	46	.	-1	.
C[C@@H]1CN([C@H](C)CO)C(=O)c2cc(-c3cccc(F)c3)cnc2O[C@H]1CN(C)C(=O)C1CC1	1	.	.	.	.
CCn1c(C)csc1=NC(=O)c1ccccc1O	-23*	1	98	0	20
CCC(=O)N[C@@H]1C=C[C@@H](CC(=O)NCC2CC2)O[C@H]1CO	3	.	.	.	.
CO[C@H]1CN(C)C(=O)c2cc(NC(=O)C3CC3)ccc2OC[C@H](C)N(C(=O)Cc2ccccn2)C[C@H]1C	3	.	.	.	.
Cc1noc(C)c1NC(=O)N(C)C[C@H]1OCCCC[C@H](C)Oc2ccc(N(C)C)cc2C(=O)N([C@@H](C)CO)C[C@@H]1C	0	-2	.	5	.
CNC[C@@H]1Oc2ccc(NC(=O)NC3CCCCC3)cc2CC(=O)N([C@@H](C)CO)C[C@@H]1C	3	0	.	-1	.
COc1ccc(S(=O)(=O)NCc2cccnc2)cc1C(=O)NC1CCCCC1	8	1	97	-5	-10
COc1ccc(N2CCN(C(=O)CSc3nnnn3-c3ccc4c(c3)OCCO4)CC2)cc1	-21*	.	89	.	9
CC(C)C#Cc1cnc2c(c1)C(=O)N([C@H](C)CO)C[C@H](C)[C@@H](CN(C)C(=O)Cc1ccncc1)O2	6	-1	.	-2	.
CCOC(=O)Cc1csc(NC(=O)c2cc(C)cc(C)c2)n1	-25*	1	95	5	29
C[C@@H]1CN([C@H](C)CO)S(=O)(=O)c2ccc(-c3cccc(F)c3)cc2O[C@@H]1CN(C)CC1CC1	2	5	.	1	.
O=C(CC1SC(=O)N(Cc2ccccc2)C1=O)Nc1nccs1 (stereo not given)	8	8	102	-6	3
COc1cccc(S(=O)(=O)Nc2ccc3c(c2)[C@H]2C[C@H](CC(=O)NCc4cccc(F)c4)O[C@H](CO)[C@H]2O3)c1	-1	-1	.	-3	.
O=Cc1cn(-c2ccccc2)nc1-c1cc2cc(O)ccc2oc1=O	.	3	103	.	2
CN1CCN(C(=O)C[C@H]2CC[C@@H](NC(=O)Cc3ccccn3)[C@H](CO)O2)CC1	3	-12	.	-2	.
CCCN(Cc1ccccc1)C(=S)NC(=O)c1ccccc1[N+](=O)[O-]	-51*	.	118	.	158
CCCC(NC(=O)CCc1c(C)c2cc3c(-c4ccccc4)coc3cc2oc1=O)C(=O)O (stereo not given)	-34*	3	96	-6	3
O=C(C[C@H]1CC[C@H](NC(=O)Nc2ccc3c(c2)OCO3)[C@H](CO)O1)NCc1ccc(Cl)cc1	-1	2	.	3	.
